# Data reported in ChEMBL document CHEMBL3875170, “2-Methyl-4/5-nitroimidazole derivatives potentiated against sexually transmitted Trichomonas: Design, synthesis, biology and 3D-QSAR study” (Eur J Med Chem, 2016).
# What was measured:
# [1] = test system: Trichomonas vaginalis; experiment: Antiparasitic activity against metronidazole sensitive Trichomonas vaginalis ATCC 33592 after 48 hrs by trypan blue exclusion assay; type: functional; conditions: ATCC 33592, 48 h
# [2] = test system: Trichomonas vaginalis; experiment: Antiparasitic activity against metronidazole resistant Trichomonas vaginalis ATCC 50143 after 48 hrs by trypan blue exclusion assay; type: functional; conditions: ATCC 50143, 48 h
# In short: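 T. vaginalis trophozoites ([…]), log phase, grown in TYM with 10% FCS, vitamin mix and penicillin/streptomycin at 37 °C. Test agents from DMSO stocks serially diluted in TYM; DMSO/TYM vehicle controls. Anaerobic incubation at 37 °C with microscopic viability checks from 3 to 48 h by trypan blue exclusion. MIC is the lowest concentration killing all cells by 48 h. Repeated three times.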
# [3] = Cytotoxicity against human HeLa cells after 24 hrs by MTT assay; type: toxicity, cell-based
# In short: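 HeLa cells seeded at 2 × 10⁴ per well in DMEM with 10% FCS, in triplicate, and held 24 h at 37 °C in 5% CO₂. Exposed to compound dilutions for 24 h; controls received 0.05% DMSO. MTT in PBS pH 7.4 added, formazan dissolved in DMSO, OD540 read. IC50 taken as the concentration killing 50% of cells.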
# [4] = Selectivity index, ratio of IC50 for human HeLa cells to MIC for metronidazole sensitive Trichomonas vaginalis ATCC 33592; type: toxicity, cell-based; conditions: read-out: Selectivity Index
# In short: (§1)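 SI is HeLa IC50 divided by parasite MIC. HeLa cells seeded at 2 × 10⁴/well in triplicate in DMEM with 10% FCS, 24 h at 37 °C in 5% CO2. Medium then replaced with compound dilutions (0.05% DMSO controls) for 24 h. Viability by MTT read at OD540; IC50 is the concentration killing 50% of cells. MIC from 48 h trypan blue parasite killing in TYM.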
# [5] = Selectivity index, ratio of IC50 for human HeLa cells to MIC for metronidazole resistant Trichomonas vaginalis ATCC 50143; type: toxicity, cell-based; conditions: read-out: Selectivity Index; in short: as §1
# [6] = test system: Trichomonas vaginalis; experiment: Potency index, ratio of metronidazole MIC to compound MIC for metronidazole resistant Trichomonas vaginalis ATCC 50143; type: functional
Structure (SMILES),MIC [1] [µM],MIC [2] [µM],IC50 at 24 h [3] [mM],selectivity ratio [4],selectivity ratio [5],Ratio [6]
CCN(C)C(=S)SCC(O)Cn1c([N+](=O)[O-])cnc1C (stereo not given),24.6,393,4.15,169,10,
Cc1ncc([N+](=O)[O-])n1CC(O)CSC(=S)N1CCCCCC1 (racemic),34.9,69.8,0.411,11,6,2.5 - 12.6
CCOC(=O)N1CCN(CC(O)Cn2c([N+](=O)[O-])cnc2C)CC1 (racemic),22.9,91.6,3.67,160,40,<=12.7
Cc1ncc([N+](=O)[O-])n1CC(O)CN1CCCC(C)C1 (racemic),22.2,88.7,> 5,> 227,> 56,<=12.7
Cc1ncc([N+](=O)[O-])n1CC(O)CN1CCCCC1 (racemic),23.3,187,> 5,> 217,> 26,<=12.7
Cc1ncc([N+](=O)[O-])n1CC(O)CN1CCC(Cc2ccccc2)CC1 (racemic),34.9,140,1.43,40,10,<=12.7
CCN1CCN(CC(O)Cn2cc([N+](=O)[O-])nc2C)CC1 (racemic),337,,> 5,> 14,,
Cc1ncc([N+](=O)[O-])n1CC(O)CN1CCN(c2ccccc2)CC1 (racemic),22.6,181,> 5,> 220,> 27,<=12.7
Cc1ncc([N+](=O)[O-])n1CC(O)CN1CCCCC1C (racemic),55.4,443,> 5,> 90,> 11,
COc1ccccc1N1CCN(C(=S)SCC(O)Cn2c([N+](=O)[O-])cnc2C)CC1 (racemic),27.7,55.4,> 5,> 185,> 90,<=12.7
Cc1ncc([N+](=O)[O-])n1CC(O)CN1CCN(c2ccccc2F)CC1 (racemic),43,344,> 5,> 116,> 14,<=12.7
COc1ccccc1N1CCN(C(=S)SCC(O)Cn2cc([N+](=O)[O-])nc2C)CC1 (racemic),222,1110,> 5,> 22,> 4,
Cc1nc([N+](=O)[O-])cn1CC(O)CSC(=S)N1CCN(C(=O)OC(C)(C)C)CC1 (racemic),28.1,562,> 5,> 178,> 9,
CCOC(=O)N1CCN(C(=S)SCC(O)Cn2cc([N+](=O)[O-])nc2C)CC1 (racemic),120,600,2.36,19,4,
Cc1nc([N+](=O)[O-])cn1CC(O)CSC(=S)N1CCN(c2cccc(Cl)c2)CC1 (racemic),54.9,549,1.74,31,3,
Cc1ncc([N+](=O)[O-])n1CC(O)CN1CCC(C)CC1 (racemic),44.3,177,> 5,> 113,> 28,<=12.7
Cc1ncc([N+](=O)[O-])n1CC(O)CN1CCCC1 (racemic),49.2,197,> 5,> 102,> 25,<=12.7
Cc1nc([N+](=O)[O-])cn1CC(O)CSC(=S)N1CCCC(C)C1 (racemic),34.9,1400,2.7,105,2,
Cc1ncc([N+](=O)[O-])n1CC(O)CSC(=S)N1CCOCC1 (racemic),36.1,144,4.52,125,31,2.5 - 12.6

Structure (SMILES),MIC [1] [µM],MIC [2] [µM],IC50 at 24 h [3] [mM],selectivity ratio [4],selectivity ratio [5],Ratio [6]
COc1ccccc1N1CCN(CC(O)Cn2c([N+](=O)[O-])cnc2C)CC1 (racemic),33.3,133,4.39,131,33,<=12.7
Cc1ncc([N+](=O)[O-])n1CC(O)CSC(=S)N1CCCC1 (racemic),37.9,152,1.34,35,9,2.5 - 12.6
Cc1nc([N+](=O)[O-])cn1CC(O)CN1CCN(c2cccc(Cl)c2Cl)CC1 (racemic),121,1210,3.62,30,3,
Cc1ncc([N+](=O)[O-])n1CC(O)CN1CCCCCC1 (racemic),22.2,44.3,> 5,> 227,> 113,<=12.7
Cc1ncc([N+](=O)[O-])n1CC(O)CN1CCN(c2cccc(Cl)c2)CC1 (racemic),132,330,1.44,10,4,<=12.7
Cc1ncc([N+](=O)[O-])n1CC(O)CSC(=S)N1CCN(c2ccccn2)CC1 (racemic),29.6,148,2.97,100,20,<=12.7
Cc1ncc([N+](=O)[O-])n1CC(O)CSC(=S)N1CCCCC1 (racemic),72.7,145,1.4,19,9,2.5 - 12.6
Cc1nc([N+](=O)[O-])cn1CC(O)CSC(=S)N1CCN(c2cccc(Cl)c2Cl)CC1 (racemic),25.5,510,0.724,30,2,
CCN1CCN(C(=S)SCC(O)Cn2c([N+](=O)[O-])cnc2C)CC1 (racemic),20.9,83.8,> 5,> 250,> 60,<=12.7
Cc1ncc([N+](=O)[O-])n1CC(O)CN1CCN(c2ccco2)CC1 (racemic),21.5,172,3.52,163,20,<=12.7
CCCCN1CCN(C(=S)SCC(O)Cn2cc([N+](=O)[O-])nc2C)CC1 (racemic),125,,4.33,34,,
Cc1nc([N+](=O)[O-])cn1CC(O)CN1CCN(c2ccccn2)CC1 (racemic),144,1450,> 5,> 34,> 3,
Cc1ncc([N+](=O)[O-])n1CC(O)CSC(=S)N(C)C (racemic),20.6,82.2,> 5,> 243,> 61,<=12.7
Cc1ncc([N+](=O)[O-])n1CC(O)CSC(=S)N1CCN(c2ncccn2)CC1 (racemic),29.6,29.6,2.04,69,69,12.3
Cc1ncc([N+](=O)[O-])n1CC(O)CN1CCN(c2ncccn2)CC1 (racemic),22.5,90,3.93,174,43,<=12.7
CCN1CCN(C(=S)SCC(O)Cn2cc([N+](=O)[O-])nc2C)CC1 (racemic),134,1340,> 5,> 37,> 3,
Cc1ncc([N+](=O)[O-])n1CC(O)CN1C(C)CCCC1C (racemic),42.2,84.5,> 5,> 119,> 59,<=12.7
CCN(CC)C(=S)SCC(O)Cn1c([N+](=O)[O-])cnc1C (racemic),37.6,75.3,2.46,65,32,<=12.7
Cc1nc([N+](=O)[O-])cn1CC(O)Cn1cncn1 (racemic),99.2,992,> 5,> 50,> 5,
